The test system of series [1] is Pancreatic islet cell carcinoma. Kind of series: Additive antitumor activity in pancreatic islet cell carcinoma in RIP-Tag2 mouse assessed as reduction in proliferation by measuring reduction in phospho-histone H3 level at 100 mg/kg, po bid administered via gavage for 4 days in presence of OSI-930 by immunohistochemistry analysis. Format: functional, organism-based. The following applies: time 4.0 day.

In series [2] the target is DNA-dependent protein kinase catalytic subunit (Homo sapiens, UniProt P78527). The experiment in a line: Inhibition of DNA-PK (unknown origin) assessed as reduction in phosphorylated RPA32 level by cell based assay.
Chain of DNA-dependent protein kinase catalytic subunit (P78527 whole entry): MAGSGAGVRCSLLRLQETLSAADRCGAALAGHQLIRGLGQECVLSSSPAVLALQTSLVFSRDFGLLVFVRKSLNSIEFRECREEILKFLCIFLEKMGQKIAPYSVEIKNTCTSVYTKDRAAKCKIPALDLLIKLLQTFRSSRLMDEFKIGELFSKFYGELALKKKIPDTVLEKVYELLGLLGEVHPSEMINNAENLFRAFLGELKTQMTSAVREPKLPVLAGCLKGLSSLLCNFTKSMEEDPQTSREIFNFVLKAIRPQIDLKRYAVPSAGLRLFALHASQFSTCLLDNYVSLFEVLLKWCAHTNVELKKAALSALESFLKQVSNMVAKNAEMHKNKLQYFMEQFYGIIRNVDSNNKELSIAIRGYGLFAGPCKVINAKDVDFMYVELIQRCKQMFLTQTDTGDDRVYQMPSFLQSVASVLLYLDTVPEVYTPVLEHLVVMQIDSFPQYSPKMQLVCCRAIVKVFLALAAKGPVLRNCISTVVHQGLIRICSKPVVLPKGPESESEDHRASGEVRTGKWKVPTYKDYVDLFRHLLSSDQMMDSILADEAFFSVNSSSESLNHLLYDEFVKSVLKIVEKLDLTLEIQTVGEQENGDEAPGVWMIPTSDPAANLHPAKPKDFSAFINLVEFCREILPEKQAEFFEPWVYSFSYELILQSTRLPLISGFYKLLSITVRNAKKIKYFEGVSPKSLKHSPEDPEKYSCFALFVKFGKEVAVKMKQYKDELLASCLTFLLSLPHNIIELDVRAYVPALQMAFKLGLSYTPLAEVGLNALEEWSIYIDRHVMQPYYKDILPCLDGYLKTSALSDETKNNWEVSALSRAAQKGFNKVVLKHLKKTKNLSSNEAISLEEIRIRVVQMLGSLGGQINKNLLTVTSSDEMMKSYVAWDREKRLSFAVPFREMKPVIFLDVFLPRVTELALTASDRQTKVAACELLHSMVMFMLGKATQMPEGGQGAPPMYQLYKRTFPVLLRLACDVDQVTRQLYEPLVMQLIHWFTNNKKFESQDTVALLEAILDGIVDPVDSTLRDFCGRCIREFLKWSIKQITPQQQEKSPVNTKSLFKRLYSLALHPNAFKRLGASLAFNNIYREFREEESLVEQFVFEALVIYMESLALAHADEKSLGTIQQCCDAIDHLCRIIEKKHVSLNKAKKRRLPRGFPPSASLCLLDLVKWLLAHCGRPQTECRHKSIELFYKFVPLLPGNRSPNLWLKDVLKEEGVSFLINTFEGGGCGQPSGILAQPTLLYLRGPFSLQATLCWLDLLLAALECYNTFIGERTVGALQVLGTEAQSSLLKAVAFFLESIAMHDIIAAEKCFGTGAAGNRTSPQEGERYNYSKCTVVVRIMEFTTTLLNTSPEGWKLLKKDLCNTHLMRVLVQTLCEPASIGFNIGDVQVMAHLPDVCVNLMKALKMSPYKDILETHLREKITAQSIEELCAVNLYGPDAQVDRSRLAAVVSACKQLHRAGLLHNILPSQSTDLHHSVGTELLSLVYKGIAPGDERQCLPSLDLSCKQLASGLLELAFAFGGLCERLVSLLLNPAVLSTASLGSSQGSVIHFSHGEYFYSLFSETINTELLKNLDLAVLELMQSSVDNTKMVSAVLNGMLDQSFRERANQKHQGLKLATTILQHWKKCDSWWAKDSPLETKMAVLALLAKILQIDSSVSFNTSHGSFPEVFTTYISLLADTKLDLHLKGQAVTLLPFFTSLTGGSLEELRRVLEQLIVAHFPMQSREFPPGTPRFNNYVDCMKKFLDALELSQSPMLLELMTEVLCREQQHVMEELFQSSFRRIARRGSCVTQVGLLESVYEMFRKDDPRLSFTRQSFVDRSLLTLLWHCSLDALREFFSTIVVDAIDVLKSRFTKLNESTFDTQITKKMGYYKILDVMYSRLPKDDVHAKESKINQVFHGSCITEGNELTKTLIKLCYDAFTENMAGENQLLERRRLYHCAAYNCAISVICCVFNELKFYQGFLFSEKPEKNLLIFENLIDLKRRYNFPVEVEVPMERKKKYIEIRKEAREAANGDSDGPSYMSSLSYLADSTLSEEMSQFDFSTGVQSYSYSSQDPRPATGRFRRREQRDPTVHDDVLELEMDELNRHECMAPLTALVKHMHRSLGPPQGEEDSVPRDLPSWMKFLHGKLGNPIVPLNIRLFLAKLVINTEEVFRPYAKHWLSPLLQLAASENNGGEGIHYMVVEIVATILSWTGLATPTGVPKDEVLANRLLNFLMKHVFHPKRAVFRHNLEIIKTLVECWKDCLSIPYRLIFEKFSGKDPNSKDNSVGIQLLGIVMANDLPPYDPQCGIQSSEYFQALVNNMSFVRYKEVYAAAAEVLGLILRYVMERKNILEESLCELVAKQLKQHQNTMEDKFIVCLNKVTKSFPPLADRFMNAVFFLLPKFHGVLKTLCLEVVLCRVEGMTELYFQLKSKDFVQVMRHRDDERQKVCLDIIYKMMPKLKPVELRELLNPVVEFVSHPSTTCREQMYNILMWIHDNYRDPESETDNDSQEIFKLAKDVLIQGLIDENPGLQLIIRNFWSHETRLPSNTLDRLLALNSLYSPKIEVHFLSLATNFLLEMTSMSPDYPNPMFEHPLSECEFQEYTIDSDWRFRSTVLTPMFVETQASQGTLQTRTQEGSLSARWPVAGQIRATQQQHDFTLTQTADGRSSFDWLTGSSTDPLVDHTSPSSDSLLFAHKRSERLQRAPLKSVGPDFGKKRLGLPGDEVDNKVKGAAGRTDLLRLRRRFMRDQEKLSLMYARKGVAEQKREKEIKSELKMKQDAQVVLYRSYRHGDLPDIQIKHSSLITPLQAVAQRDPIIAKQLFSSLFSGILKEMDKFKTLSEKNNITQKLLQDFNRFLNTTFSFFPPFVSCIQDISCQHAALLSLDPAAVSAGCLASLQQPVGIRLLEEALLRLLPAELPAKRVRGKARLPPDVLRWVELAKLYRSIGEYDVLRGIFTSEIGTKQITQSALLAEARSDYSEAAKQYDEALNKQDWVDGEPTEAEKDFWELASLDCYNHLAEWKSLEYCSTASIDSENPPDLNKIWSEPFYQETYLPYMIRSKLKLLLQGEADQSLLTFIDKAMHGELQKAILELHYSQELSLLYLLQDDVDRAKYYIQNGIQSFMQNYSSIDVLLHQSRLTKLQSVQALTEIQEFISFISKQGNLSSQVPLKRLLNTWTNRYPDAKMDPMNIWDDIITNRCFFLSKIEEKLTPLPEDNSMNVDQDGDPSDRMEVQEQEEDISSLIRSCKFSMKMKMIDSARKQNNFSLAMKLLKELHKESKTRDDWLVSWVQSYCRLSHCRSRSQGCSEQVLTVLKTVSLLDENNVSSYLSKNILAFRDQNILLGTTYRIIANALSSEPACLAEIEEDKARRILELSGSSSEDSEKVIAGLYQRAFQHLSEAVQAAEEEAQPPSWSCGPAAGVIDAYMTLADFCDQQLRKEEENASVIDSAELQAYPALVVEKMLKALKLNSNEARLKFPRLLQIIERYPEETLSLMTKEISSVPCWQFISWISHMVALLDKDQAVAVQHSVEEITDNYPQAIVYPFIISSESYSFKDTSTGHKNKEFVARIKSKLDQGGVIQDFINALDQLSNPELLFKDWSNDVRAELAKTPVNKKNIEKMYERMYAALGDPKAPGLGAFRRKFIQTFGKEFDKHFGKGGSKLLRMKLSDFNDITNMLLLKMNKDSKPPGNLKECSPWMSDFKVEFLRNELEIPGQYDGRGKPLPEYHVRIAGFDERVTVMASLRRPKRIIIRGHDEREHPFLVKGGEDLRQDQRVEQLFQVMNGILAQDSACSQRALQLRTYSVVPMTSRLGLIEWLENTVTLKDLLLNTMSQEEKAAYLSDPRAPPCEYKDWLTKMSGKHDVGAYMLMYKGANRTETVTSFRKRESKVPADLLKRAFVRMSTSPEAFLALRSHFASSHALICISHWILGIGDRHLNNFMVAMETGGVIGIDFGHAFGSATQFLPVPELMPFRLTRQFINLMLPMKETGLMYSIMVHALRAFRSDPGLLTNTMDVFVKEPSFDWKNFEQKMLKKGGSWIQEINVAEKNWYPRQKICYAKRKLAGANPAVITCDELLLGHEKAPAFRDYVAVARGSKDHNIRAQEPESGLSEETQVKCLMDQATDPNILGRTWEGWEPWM
Series [3] relates to Pancreatic islet cell carcinoma. Kind of series: Antitumor activity against pancreatic islet cell carcinoma in RIP-Tag2 mouse assessed as reduction in VEGF production by measuring reduction in fluorescence in entire tumor at 75 mg/kg, po bid administered via gavage and measured after 7 days by immunohistochemical staining based confocal microscopic analysis relative to control. Type of series: functional. Also on record: scale not given: the % may be the effect or the level left. The note with it: time 7 day. In a few lines: (§1)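 Treatment began in RIP-Tag2 mice at 9–10 weeks: 75 mg/kg gavage BID for 1, 4 or 7 days, or 20 mg/kg ip QD for 7 days; vehicle Labrifil or water. Tissue fixed by vascular perfusion and 60–80 µm sections stained for VEGF with CD31. VEGF fluorescence intensity measured over whole tumor, tumor cells, or tumor vessels. 3–8 mice/group; ANOVA, Fisher PLSD.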

For series [4] the test system is unchanged. Kind of series: Antivascular activity in pancreatic islet cell carcinoma in RIP-Tag2 mouse assessed as suppression of tumor regrowth by measuring reduction in vessel density at 75 mg/kg, po bid administered via gavage pretreated with OSI-930 for 7 days at 200 mg/kg, po followed by compound administration and measured after 4 days (reference value: 18%). On the set-up: scale not given: the % may be the effect or the level left. The following applies: time 4 day. Format: functional. In a few lines:
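10-week-old RIP-Tag2 mice given OSI-930 200 mg/kg QD by gavage for 7 days, then 75 mg/kg BID by gavage for 4 days. Mice fixed by vascular perfusion; 60–80 µm tumor sections immunostained for endothelial cells; vessel area density from fluorescence images at threshold 30–50. 3–8 mice per group; ANOVA with Fisher PLSD.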

For series [5], the target named is Phosphatidylinositol 4,5-bisphosphate 3-kinase catalytic subunit gamma isoform (Homo sapiens, UniProt P48736). The experiment in a line: Inhibition of PI3Kgamma (unknown origin) in presence of ATP by HTRF assay. In a few lines:
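PI3K activity by HTRF assay at […] ATP.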

The subject of series [6] is Pancreatic islet cell carcinoma. The experiment in a line: Antitumor activity against pancreatic islet cell carcinoma in RIP-Tag2 mouse assessed as reduction in VEGF production by measuring reduction in fluorescence in entire tumor at 75 mg/kg, po bid administered via gavage and measured after 4 days by immunohistochemical staining based confocal microscopic analysis relative to control. Format: functional. Also on record: scale not given: the % may be the effect or the level left. The note with it: time 4 day. Put shortly: as §1

The test system is the same in series [7]. The experiment in a line: Antitumor activity against pancreatic islet cell carcinoma in RIP-Tag2 mouse assessed as reduction in cell proliferation at 75 mg/kg, po bid administered via gavage and measured after 7 days by immunohistochemistry analysis. Type of series: functional, organism-based. The note with it: time 7.0 day. Put shortly:
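RIP-Tag2 mice aged 9–10 weeks dosed by gavage BID for 7 days; vehicle Labrifil or water. Mice fixed by vascular perfusion, tumors cut into 60–80 µm sections. Proliferating cells stained for phospho-histone H3 and apoptotic cells for activated caspase-3. Sections imaged by fluorescence/confocal microscopy. Body weight checked daily, fluids given if loss exceeded 10%. 3–8 mice per group, SEM, ANOVA with Fisher PLSD.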

The subject of a further series is Mus musculus. The experiment in a line: In vivo inhibition of 4E-BP1 phosphorylation in RIP-Tag2 mouse with pancreatic islet cell carcinoma 75 mg/kg, po bid administered via gavage and measured after 7 days by immunohistochemistry. Format: functional, organism-based. The following applies: time 7.0 day. Put shortly: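 RIP-Tag2 mice aged 9–10 weeks dosed 75 mg/kg BID by gavage for 7 days, vehicle Labrifil or water; perfusion fixation, 60–80 µm tumor sections immunostained for phospho-4E-BP1, phospho-Akt or phospho-S6K with CD31; fluorescence/confocal imaging; 3–8 mice per group.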

In series [8] the test system is Pancreatic islet cell carcinoma. The experiment in a line: Antivascular activity against pancreatic islet cell carcinoma in RIP-Tag2 mouse assessed as reduction in CD31-positive tumor blood vessels at 75 mg/kg, po bid administered via gavage and measured after 7 days by immunohistochemical staining based fluorescence microscopic analysis relative to control. Format: functional. On the set-up: scale not given: the % may be the effect or the level left. The note with it: time 7 day. In a few lines: (§2)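 For 7 days, RIP-Tag2 mice, 9–10 weeks old, received 75 mg/kg gavage BID, 200 mg/kg gavage QD, or 20 mg/kg ip QD. Perfusion-fixed tumors cut at 60–80 µm and stained for CD31 and type IV collagen basement membrane. Vessel area density from fluorescence images with threshold 30–50; sprouts and empty basement membrane sleeves examined by confocal microscopy. 3–8 mice/group; ANOVA, Fisher PLSD.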

Series [9] is described as follows: Drug concentration in nu/nu CD-1 mouse plasma xenografted with human GEO cells at 75 mg/kg administered for 14 days and measured 1 hr post last dose. Type of series: ADME, organism-based. Background: Xenograft models place foreign cells or tissue in a host animal.
Series [10] relates to Pancreatic islet cell carcinoma. Kind of series: Antitumor activity against pancreatic islet cell carcinoma in RIP-Tag2 mouse assessed as reduction in VEGF production by measuring reduction in tumor vessels associated fluorescence intensity at 75 mg/kg, po bid administered via gavage and measured after 1 to 7 days by immunohistochemical staining based confocal microscopic analysis relative to control. Type of series: functional. Also on record: scale not given: the % may be the effect or the level left. The following applies: time 1-7 day. In a few lines:
as §1

For series [11], the target named is Eukaryotic translation initiation factor 4E-binding protein 1 (Homo sapiens) (UniProt Q13541). The experiment in a line: Inhibition of 4E-BP1 phosphorylation at Ser 37/46 residues in serum deprived/insulin stimulated human OVCAR-3 cells harboring PTEN and wild type PI3K preincubated for 2 hrs followed by insulin stimulation and measured immediately by Western blot analysis. Type of series: cell-based. The note with it: dose 0.001-10 µM. (In general: Immunoblotting shows a protein as a band on a membrane.)

The nature of series [12]: Drug concentration in nu/nu CD-1 mouse plasma xenografted with human GEO cells at 75 mg/kg administered for 14 days and measured 8 hr post last dose. Type of series: ADME, organism-based.
For series [13], the target named is Serine/threonine-protein kinase mTOR (Homo sapiens, UniProt P42345). The experiment in a line: Inhibition of mTOR (unknown origin) assessed as reduction in 4E-BP1 phosphorylation by cell based assay.
Another series addresses mTORC1 (Homo sapiens, UniProt P42345). Kind of series: Competitive inhibition of mTORC1 immunoprecipitated from human HeLa cells using His-tagged 4E-BP1 as substrate incubated for 30 mins in presence of ATP by chemiluminescence based ELISA. In a few lines: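 Native mTORC1 or mTORC2 complex immunoprecipitated from HeLa lysates; kinase reaction run at 1 mM ATP.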
Series [14] relates to Pancreatic islet cell carcinoma. Kind of series: Antivascular activity against pancreatic islet cell carcinoma in RIP-Tag2 mouse assessed as reduction in vascular sprouts at 75 mg/kg, po bid administered via gavage and measured after 7 days by immunohistochemical staining based fluorescence microscopic analysis relative to control. Format: functional. Also on record: scale not given: the % may be the effect or the level left. The following applies: time 7 day. In a few lines: as §2

The target of series [15] is Phosphatidylinositol 4,5-bisphosphate 3-kinase catalytic subunit alpha isoform (Homo sapiens, UniProt P42336). Kind of series: Inhibition of PI3Kalpha (unknown origin) in presence of ATP by HTRF assay. In general terms: In TR-FRET formats the signal depends on donor and acceptor labels being close together.
Chain of Phosphatidylinositol 4,5-bisphosphate 3-kinase catalytic subunit alpha isoform (P42336 whole entry, canonical isoform): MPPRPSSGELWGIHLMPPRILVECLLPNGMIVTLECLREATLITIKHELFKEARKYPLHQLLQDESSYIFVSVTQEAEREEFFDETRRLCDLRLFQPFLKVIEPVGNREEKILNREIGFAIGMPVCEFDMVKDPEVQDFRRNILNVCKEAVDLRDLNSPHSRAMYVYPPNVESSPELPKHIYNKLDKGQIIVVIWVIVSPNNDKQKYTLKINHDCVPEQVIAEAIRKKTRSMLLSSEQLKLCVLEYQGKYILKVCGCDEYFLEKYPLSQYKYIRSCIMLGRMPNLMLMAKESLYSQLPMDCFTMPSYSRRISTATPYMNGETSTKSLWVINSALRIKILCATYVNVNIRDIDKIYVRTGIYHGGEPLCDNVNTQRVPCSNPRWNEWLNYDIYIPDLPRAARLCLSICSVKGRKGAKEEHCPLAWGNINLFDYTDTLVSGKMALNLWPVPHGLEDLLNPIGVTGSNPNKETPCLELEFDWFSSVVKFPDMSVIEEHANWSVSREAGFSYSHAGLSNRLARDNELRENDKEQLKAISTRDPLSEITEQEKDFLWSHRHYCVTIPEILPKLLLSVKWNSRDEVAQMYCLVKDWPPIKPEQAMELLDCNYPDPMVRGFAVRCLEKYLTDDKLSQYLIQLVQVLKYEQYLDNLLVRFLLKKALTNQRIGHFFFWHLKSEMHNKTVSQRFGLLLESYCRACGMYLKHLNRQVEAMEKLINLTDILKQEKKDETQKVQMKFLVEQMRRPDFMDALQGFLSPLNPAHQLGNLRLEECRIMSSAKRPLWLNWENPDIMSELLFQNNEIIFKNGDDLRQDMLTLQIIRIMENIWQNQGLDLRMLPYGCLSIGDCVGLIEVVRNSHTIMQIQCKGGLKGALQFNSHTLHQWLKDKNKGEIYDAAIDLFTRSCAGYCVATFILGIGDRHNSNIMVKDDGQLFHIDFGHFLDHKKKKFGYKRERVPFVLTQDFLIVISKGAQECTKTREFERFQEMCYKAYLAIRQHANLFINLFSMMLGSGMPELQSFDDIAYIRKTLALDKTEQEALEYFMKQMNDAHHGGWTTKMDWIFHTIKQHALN
A further series relates to OVCAR-3. The experiment in a line: Inhibition of S6K phosphorylation at 235/236 residues in serum deprived/insulin stimulated human OVCAR-3 cells harboring PTEN and wild type PI3K at 0.001 to 10 uM preincubated for 2 hrs followed by insulin stimulation and measured immediately by Western blot analysis. The following applies: dose 0.001-10 µM. Format: cell-based.
The test system of series [16] is Pancreatic islet cell carcinoma. The experiment in a line: Additive antitumor activity in pancreatic islet cell carcinoma in RIP-Tag2 mouse assessed as induction of apoptosis by measuring increase in activated caspase-3 level at 100 mg/kg, po bid administered via gavage for 4 days in presence of OSI-930 by immunohistochemistry analysis relative to control. Format: functional. The note with it: time 4 day.

SMILES strings stand for the structures. The source made the active and inactive calls. A value given as a limit tells only on which side of the number the result lay.

As for `Nc1nccn2c1c(-c1cc3cccc(Cl)c3[nH]1)nc2[C@H]1CC[C@H](C(=O)O)CC1`, the outcome in [1] and in series [7] was Active. In addition, the IC50 was over 40000 nM in series [2]; 460 nM in series [5]; 1100 nM in series [13]; 29 nM at mTORC1; 190 nM in series [15]. Besides, the Activity in series [3] came to 45%; in series [4] it was 40%; in series [6], 48%; in series [8], 23%; in [10], 48%; in series [14] it was 54%. Moreover, in [16], the Activity amounted to 700%. Moreover, the inhibition result with Mus musculus and in the series with OVCAR-3 was “Active” throughout. The molecule further came in with a concentration at 337 h in series [9] of 25.6 µM. Besides, in series [11], the inhibition result was “Dose-Dependent Effect”. This molecule yielded a concentration at 344 h in [12] of 13.2 µM.

Broadly, the IC50 is the concentration at which inhibition is half-maximal.

The values are drawn from ChEMBL document CHEMBL5653605, “Reduced VEGF production, angiogenesis, and vascular regrowth contribute to the antitumor properties of dual mTORC1/mTORC2 inhibitors” (Cancer Res, 2011).
